Activity calls are given as the source filed them. The calls are words filed in the database; no cut-off is given here.
Tests used:
Pseudomonas aeruginosa [1] = assay: Antibiofilm activity against Pseudomonas aeruginosa PAO1 harboring sigma factor-Pvds mutant assessed as inhibition of biofilm formation at 20 uM relative to control; type: functional
[2] = Growth inhibition of Pseudomonas aeruginosa PAO1 at 512 uM by CLSI-based broth microdilution method
Method in brief: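 Broth microdilution following CLSI standards: two-fold serial dilutions were made in Mueller-Hinton broth and inoculated with P. aeruginosa to a final OD600 of 0.05. The top final concentration is printed as […].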

Pseudomonas aeruginosa [3] = assay: Inhibition of biofilm formation in multidrug resistant Pseudomonas aeruginosa 1121 at 20 uM relative to control; type: functional
L02 = assay: Cytotoxicity against human L02 cells assessed as reduction in cell viability up to 50 uM after 16 hrs by MTT assay; type: cell-based; conditions: l02, 16 h
Method in brief: (§1)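 Vero or LO2 cells were seeded at 5000–15000 cells/well for 16 h, PBS-washed, then exposed to compound in DMEM at 37 °C and 5% CO2 for 16 h. MTT (20 μL of 5 mg/mL) was added for 3 h, and formazan was dissolved in DMSO and read at 570 nm. Triplicate; mean ± SD.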

Vero = assay: Cytotoxicity against African green monkey Vero cells assessed as reduction in cell viability up to 50 uM after 16 hrs by MTT assay; type: cell-based; conditions: chlorocebus sabaeus; method in brief: as §1
[4] = molecular target: 3-(3-hydroxydecanoyloxy)decanoate synthase (Pseudomonas aeruginosa (strain ATCC 15692 / PAO1 / 1C / PRS 101 / LMG12228)) (UniProt Q51559); assay: Inhibition of rhlA fluorescence in Pseudomonas aeruginosa PAO1 transfected with GFP by measuring fluorescence intensity every 15 mins for 12 hrs by microtiter plate reader assay; conditions: dose microM 1.25-20, time 12.0 hrs
Method in brief: (§2)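 PAO1-gfp, PAO1-lasB-gfp, PAO1-rhlA-gfp or PAO1-pqsA-gfp reporters were grown overnight in LB, then diluted in ABTGC medium to OD600 0.02, with compound at 1.25–20 μM. Controls were 0.1% DMSO and a blank. OD600 and GFP fluorescence (ex 485/em 535 nm) were read every 15 min for at least 12 h at 37 °C; triplicate.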

[5] = Metal chelating activity assessed as negative logarithm of total free ferric ion concentration in a solution under biological conditions
Method in brief: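 Fluorescence competition with CP645 (6 μM), quenched by Fe-NTA (2 μM) for 30 min before compound (60 μM) was added in Chelex-treated MOPS. Fluorescence was read after 48 h, with DFP as reference. pFe(III) was calculated from relative fluorescence as % = 11.743 pFe(III) − 169. Mean of three determinations.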

Pseudomonas aeruginosa [6] = assay: Antibiofilm activity against Pseudomonas aeruginosa PAO1 assessed as inhibition of biofilm formation after 24 hrs by crystal violet staining based assay; type: functional, organism-based; conditions: dose microM 1.25-20, time 24.0 hrs
Method in brief: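 PAO1 (OD600 0.05) was cultured in ABTGC medium at 37 °C for 24 h with compound (1.25–20 μM for the dose series). Wells were PBS-washed three times, methanol-fixed for 30 min, air-dried, and stained with 0.1% crystal violet for 30 min. Stain was solubilized in 33% acetic acid and read at 570 nm. Compound stocks were […]. Run in triplicate.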

[7] = molecular target: Elastase (Pseudomonas aeruginosa (strain ATCC 15692 / PAO1 / 1C / PRS 101 / LMG12228)) (UniProt P14756); assay: Inhibition of lasB fluorescence in Pseudomonas aeruginosa PAO1 transfected with GFP by measuring fluorescence intensity every 15 mins for 12 hrs by microtiter plate reader assay; conditions: dose microM 1.25-20, time 12.0 hrs; method in brief: as §2
Pseudomonas aeruginosa [8] = assay: Inhibition of biofilm formation in multidrug resistant Pseudomonas aeruginosa 1121 at 10 uM relative to control; type: functional
Pseudomonas aeruginosa [9] = assay: Antibacterial activity against Pseudomonas aeruginosa infected in human L02 assessed as increase in cell survival pretreated for 24 hrs followed by cell addition and measured 4 hrs post-infection by MTT assay; type: functional, organism-based; conditions: dose microM 1.25-20, time 28.0 hrs
Method in brief: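 P. aeruginosa cultures were grown with 0, 1.25, 2.5, 5, 10 or 20 μM compound for 24 h at 37 °C with shaking. Washed cells (in DMEM) were infected at MOI 100 for 4 h. Bacteria were then killed with 500 μg/mL gentamycin for 2 h, and cells were given 500 μg/mL MTT for 16 h. Formazan was dissolved in DMSO and read at 570 nm.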

Pseudomonas aeruginosa [10] = assay: Inhibition of biofilm formation in multidrug resistant Pseudomonas aeruginosa FB at 20 uM relative to control; type: functional
Pseudomonas aeruginosa [11] = assay: Inhibition of biofilm formation in multidrug resistant Pseudomonas aeruginosa 1167 at 5 uM relative to control; type: functional
[12] = tested on: Pseudomonas aeruginosa PA14; assay: Inhibition of quorum sensing system PQS in Pseudomonas aeruginosa PA14 assessed as reduction in pyocyanin production measured after 48 hrs; conditions: dose microM 1.25-20, time 48.0 hrs
Method in brief: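 PA14 culture standardized to OD600 0.05 was diluted 100-fold in LB and grown 48 h at 37 °C with shaking, with compound at 1.25–20 μM. Cleared supernatant was extracted with chloroform (4:1), then back-extracted into 0.2 M HCl. A520 was read and normalized to final OD600.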

[13] = Growth inhibition of Pseudomonas aeruginosa PAO1 at 1.25 to 20 uM measured after 10 hrs in ABTGC media; conditions: dose 1.25-20 µM
[14] = tested on: Pseudomonas aeruginosa PAO1; assay: Induction of iron chelation in Pseudomonas aeruginosa PAO1 assessed as increase in intracellular pyoverdin level in presence of 10 uM FeCl3 by fluorescence microplate reader assay; type: cell-based; conditions: dose microM 1.25-20
Method in brief: (§3)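 PAO1 overnight LB culture was diluted in ABTGC medium to OD600 0.02 ([…]), with compound at 0–20 μM, in medium containing 10 or 50 μM FeCl3. Plates were kept at 37 °C in a plate reader recording OD600, pyoverdine fluorescence (ex 400/em 447 nm) and pyochelin fluorescence (ex 350/em 430 nm). Triplicate.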

[15] = tested on: Pseudomonas aeruginosa PAO1; assay: Induction of iron chelation in Pseudomonas aeruginosa PAO1 assessed as increase in intracellular pyoverdin level at 1.25 to 20 uM in presence of 50 uM FeCl3 by fluorescence microplate reader assay; type: cell-based; conditions: dose microM 1.25-20; method in brief: as §3
[16] = tested on: Pseudomonas aeruginosa PAO1; assay: Inhibition of quorum sensing system rhl in Pseudomonas aeruginosa PAO1 assessed as reduction in rhamnolipid production by orcinol assay; conditions: dose microM 1.25-20
Method in brief: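 An overnight culture was diluted 1:100 into a defined minimal medium (0.6% glycerol, 25 μM FeSO4) with compound at 1.25–20 μM and grown 24 h at 37 °C with shaking. Supernatant was ether-extracted twice, dried, resuspended in water, and reacted with 0.19% orcinol in 50% H2SO4 at 80 °C for 30 min. A421 was read and normalized to OD600.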

[17] = tested on: Pseudomonas aeruginosa PAO1; assay: Induction of iron chelation in Pseudomonas aeruginosa PAO1 assessed as increase in iron deficiency by measuring change in total ferric ion concentration at 2.5 uM by inductively coupled plasma mass spectrometry (reference value: 1.91 +/- 0.8 uM)
Method in brief: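 PAO1 (OD600 0.05) was diluted 1:100 into ABTGC medium and grown 24 h at 37 °C with shaking, with compound; DFP at 20 μM was the reference. Pellets were washed twice in HEPES and lysed with lysozyme in 50 mM HEPES plus sonication for 30 min. Lysates were digested with 1 M nitric acid, centrifuged, and analysed by ICP-MS. Mean ± SD, triplicate.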

Chain of Elastase (Pseudomonas aeruginosa (strain ATCC 15692 / PAO1 / 1C / PRS 101 / LMG12228)) (P14756 198-498 limits assumed): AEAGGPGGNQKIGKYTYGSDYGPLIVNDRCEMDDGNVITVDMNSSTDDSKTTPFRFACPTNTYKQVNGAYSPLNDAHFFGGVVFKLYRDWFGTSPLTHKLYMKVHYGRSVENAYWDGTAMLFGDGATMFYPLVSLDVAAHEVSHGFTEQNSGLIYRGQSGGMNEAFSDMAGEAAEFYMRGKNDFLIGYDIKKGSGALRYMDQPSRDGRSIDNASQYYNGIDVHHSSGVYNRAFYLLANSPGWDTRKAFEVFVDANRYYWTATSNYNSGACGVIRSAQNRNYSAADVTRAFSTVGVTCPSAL

CCCCCCC(=O)NCc1c(O)c(=O)cc(C)n1C
inhibition at 20 µM (Pseudomonas aeruginosa [1]): 20%
growth inhibition (GI) [2]: Non-Toxic
inhibition at 20 µM (Pseudomonas aeruginosa [3]): 23.2%
Activity (L02): Non-Toxic
Activity (Vero): Non-Toxic
inhibition [4]: Dose-dependent effect
pFe3+ [5]: 20.6
inhibition (Pseudomonas aeruginosa [6]): Dose-dependent effect
inhibition [7]: Dose-dependent effect
inhibition at 10 µM (Pseudomonas aeruginosa [8]): 4.41%
Activity (Pseudomonas aeruginosa [9]): Dose-dependent effect
inhibition at 20 µM (Pseudomonas aeruginosa [10]): 14.4%
inhibition at 5 µM (Pseudomonas aeruginosa [11]): 43.7%
inhibition [12]: Dose-dependent effect
growth inhibition (GI) [13]: Non-Toxic
Activity [14]: Dose-dependent effect
Activity [15]: inactive
inhibition [16]: Dose-dependent effect
Activity [17]: 1.56 µM

From ChEMBL document CHEMBL4665779, “Novel 2-Substituted 3-Hydroxy-1,6-dimethylpyridin-4(1H)-ones as Dual-Acting Biofilm Inhibitors of Pseudomonas aeruginosa” (J Med Chem, 2020)
